ChEMBL document CHEMBL1921722, “In vitro and in vivo evaluation of select kahalalide F analogs with antitumor and antifungal activities” (Bioorg Med Chem, 2011)
≈ marks a conversion by molar mass, not a printed value.

How the values were obtained:
A498 [1] = assay: Cytotoxicity against human A498 cells by sulforhodamine B assay; format: functional
Summary of the method: (§1)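 Run at NCI in the DTP 60-cell-line human tumor panel by standard procedure. Compounds were first screened at a single concentration, then tested at five tenfold-spaced concentrations. GI50 is the concentration reducing treated-cell growth to half that of untreated controls; TGI is the concentration completely halting growth.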

A498 [2] = assay: Cytotoxicity against human A498 cells assessed as cell growth at 80 uM by sulforhodamine B assay relative to control; format: functional; settings: read-out: Activity; summary of the method: as §1
K562 [3] = assay: Cytotoxicity against human K562 cells assessed as cell growth at 800 nM by sulforhodamine B assay relative to control; format: functional; settings: read-out: Activity
DU-145 [4] = assay: Cytotoxicity against human DU145 cells assessed as cell growth at 8 nM by sulforhodamine B assay relative to control; format: functional; settings: read-out: Activity; summary of the method: as §1
K562 [5] = assay: Cytotoxicity against human K562 cells assessed as cell growth at 80 nM by sulforhodamine B assay relative to control; format: functional; settings: read-out: Activity
SR = assay: Cytotoxicity against human SR cells assessed as cell growth at 80 nM by sulforhodamine B assay relative to control; format: functional; settings: read-out: Activity
HCT-15 [6] = assay: Cytotoxicity against human HCT15 cells by sulforhodamine B assay; format: functional
Summary of the method: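 Run by the NCI Developmental Therapeutics Program on its 60-line human tumour cell panel using the standard procedure. Compounds went through a single-concentration prescreen first, and those active by NCI criteria went on to a five-concentration growth-inhibition test. GI50 is the concentration that cuts growth of treated cells to half that of untreated control cells.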

Aspergillus fumigatus = assay: Antimicrobial activity against Aspergillus fumigatus ATCC 90906 by CLSI method; format: functional, organism-based
DU-145 [7] = assay: Cytotoxicity against human DU145 cells assessed as cell growth at 800 nM by sulforhodamine B assay relative to control; format: functional; settings: read-out: Activity
EKVX [8] = assay: Cytotoxicity against human EKVX cells assessed as cell growth at 800 nM by sulforhodamine B assay relative to control; format: functional; settings: read-out: Activity
HT-29 = assay: Cytotoxicity against human HT-29 cells assessed as cell growth at 80 nM by sulforhodamine B assay relative to control; format: functional; settings: read-out: Activity
ACHN = assay: Cytotoxicity against human ACHN cells assessed as cell growth at 8 uM by sulforhodamine B assay relative to control; format: functional; settings: read-out: Activity; summary of the method: as §1
Malme-3M = assay: Cytotoxicity against human MALME-3M cells assessed as cell growth at 8 nM by sulforhodamine B assay relative to control; format: functional; settings: read-out: Activity
OVCAR-5 = assay: Cytotoxicity against human OVCAR5 cells assessed as cell growth at 8 uM by sulforhodamine B assay relative to control; format: functional; settings: read-out: Activity
KM12 [9] = assay: Cytotoxicity against human KM12 cells assessed as cell growth at 80 uM by sulforhodamine B assay relative to control; format: functional; settings: read-out: Activity
HCT-15 [10] = assay: Cytotoxicity against human HCT15 cells assessed as cell growth at 80 uM by sulforhodamine B assay relative to control; format: functional; settings: read-out: Activity
NCI/ADR-RES [11] = assay: Cytotoxicity against human NCI/ADR-RES cells assessed as cell growth at 8 uM by sulforhodamine B assay relative to control; format: functional; settings: read-out: Activity
PC-3 = assay: Cytotoxicity against human PC3 cells assessed as cell growth at 80 nM by sulforhodamine B assay relative to control; format: functional; settings: read-out: Activity
RXF 393 [12] = assay: Cytotoxicity against human RXF393 cells by sulforhodamine B assay; format: functional
Summary of the method: (§2)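 NCI Developmental Therapeutics Program 60-cell-line human tumor panel screen, run at NCI. A single-concentration pre-screen was followed by a five-concentration dose-response in 10-fold steps. GI50 is the concentration that reduces growth of treated cells to half that of untreated control cells. TGI is the concentration that completely halts growth.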

OVCAR-4 [13] = assay: Cytotoxicity against human OVCAR4 cells assessed as cell growth at 80 nM by sulforhodamine B assay relative to control; format: functional; settings: read-out: Activity
SNB-75 = assay: Cytotoxicity against human SNB75 cells assessed as cell growth at 800 nM by sulforhodamine B assay relative to control; format: functional; settings: read-out: Activity
NCI-H226 [14] = assay: Cytotoxicity against human NCI-H226 cells assessed as cell growth at 80 uM by sulforhodamine B assay relative to control; format: functional; settings: read-out: Activity
HCC 2998 = assay: Cytotoxicity against human HCC2998 cells assessed as cell growth at 8 uM by sulforhodamine B assay relative to control; format: functional; settings: read-out: Activity
MDA-MB-435 = assay: Cytotoxicity against human MDA-MB-435 cells assessed as cell growth at 80 nM by sulforhodamine B assay relative to control; format: functional; settings: read-out: Activity
SF-539 = assay: Cytotoxicity against human SF539 cells assessed as cell growth at 800 nM by sulforhodamine B assay relative to control; format: functional; settings: read-out: Activity
786-0 = assay: Cytotoxicity against human 786-0 cells assessed as cell growth at 80 uM by sulforhodamine B assay relative to control; format: functional; settings: read-out: Activity; summary of the method: as §1
OVCAR-4 [15] = assay: Cytotoxicity against human OVCAR4 cells assessed as cell growth at 80 uM by sulforhodamine B assay relative to control; format: functional; settings: read-out: Activity
NCI-H226 [16] = assay: Cytotoxicity against human NCI-H226 cells assessed as cell growth at 8 nM by sulforhodamine B assay relative to control; format: functional; settings: read-out: Activity
NCI/ADR-RES [17] = assay: Cytotoxicity against human NCI/ADR-RES cells by sulforhodamine B assay; format: functional; summary of the method: as §2
NCI-H23 = assay: Cytotoxicity against human NCI-H23 cells by sulforhodamine B assay; format: functional; summary of the method: as §2
EKVX [18] = assay: Cytotoxicity against human EKVX cells assessed as cell growth at 8 uM by sulforhodamine B assay relative to control; format: functional; settings: read-out: Activity
T47D = assay: Cytotoxicity against human T47D cells assessed as cell growth at 80 nM by sulforhodamine B assay relative to control; format: functional; settings: read-out: Activity
SF-268 = assay: Cytotoxicity against human SF268 cells by sulforhodamine B assay; format: functional
A549 = assay: Cytotoxicity against human A549 cells by sulforhodamine B assay; format: functional; summary of the method: as §1
NCI-H322M = assay: Cytotoxicity against human NCI-H322M cells assessed as cell growth at 80 uM by sulforhodamine B assay relative to control; format: functional; settings: read-out: Activity
KM12 [19] = assay: Cytotoxicity against human KM12 cells assessed as cell growth at 800 nM by sulforhodamine B assay relative to control; format: functional; settings: read-out: Activity
OVCAR-3 = assay: Cytotoxicity against human OVCAR3 cells assessed as cell growth at 800 nM by sulforhodamine B assay relative to control; format: functional; settings: read-out: Activity
RXF 393 [20] = assay: Cytotoxicity against human RXF393 cells assessed as cell growth at 800 nM by sulforhodamine B assay relative to control; format: functional; settings: read-out: Activity
KM12 [21] = assay: Cytotoxicity against human KM12 cells assessed as cell growth at 80 nM by sulforhodamine B assay relative to control; format: functional; settings: read-out: Activity
M14 = assay: Cytotoxicity against human M14 cells assessed as cell growth at 80 nM by sulforhodamine B assay relative to control; format: functional; settings: read-out: Activity

C/C=C1\NC(=O)[C@H](Cc2ccccc2)NC(=O)[C@@H](C(C)C)NC(=O)[C@@H]([C@@H](C)CC)NC(=O)[C@H](NC(=O)[C@H](NC(=O)[C@H](CCCNCc2ccc(F)c(C)c2)NC(=O)[C@H]2CCCN2C(=O)[C@H](NC(=O)[C@@H](NC(=O)[C@@H](NC(=O)[C@H](NC(=O)CCCC(C)C)C(C)C)[C@@H](C)O)C(C)C)C(C)C)[C@@H](C)CC)[C@@H](C)OC(=O)[C@H](C(C)C)NC1=O
GI50 (A498 [1]): 1320 nM | LC50 (A498 [1]): 4470 nM | TGI (A498 [1]; read-out: pTGI (converted)): 2450 nM | growth at 80 µM (A498 [2]): -100% | growth at 0.8 µM (K562 [3]): 107% | growth at 0.008 µM (DU-145 [4]): 99% | growth at 0.08 µM (K562 [5]): 106% | growth at 0.08 µM (SR): 89% | LC50 (HCT-15 [6]): 1380 nM | GI50 (HCT-15 [6]; read-out: GI50): 181 nM | TGI (HCT-15 [6]; read-out: TGI): 419 nM | GI50 (HCT-15 [6]; read-out: pGI50 (converted)): 182 nM | TGI (HCT-15 [6]; read-out: pTGI (converted)): 417 nM | IC50 (Aspergillus fumigatus): 3090 nM | MFC (Aspergillus fumigatus): 10 µM (≈ 16 µg/mL) | MIC (Aspergillus fumigatus): 10 µM (≈ 16 µg/mL) | growth at 0.8 µM (DU-145 [7]): -85% | growth at 0.8 µM (EKVX [8]): 50% | growth at 0.08 µM (HT-29): 102% | growth at 8 µM (ACHN): -97% | growth at 0.008 µM (Malme-3M): 108% | growth at 8 µM (OVCAR-5): -95% | growth at 80 µM (KM12 [9]): -36% | growth at 80 µM (HCT-15 [10]): -78% | growth at 8 µM (NCI/ADR-RES [11]): -76% | growth at 0.08 µM (PC-3): 104% | GI50 (RXF 393 [12]): 1350 nM | LC50 (RXF 393 [12]): 6310 nM | TGI (RXF 393 [12]; read-out: pTGI (converted)): 2950 nM | growth at 0.08 µM (OVCAR-4 [13]): 104% | growth at 0.8 µM (SNB-75): 21% | growth at 80 µM (NCI-H226 [14]): -18% | growth at 8 µM (HCC 2998): -87% | growth at 0.08 µM (MDA-MB-435): 103% | growth at 0.8 µM (SF-539): 93% | growth at 80 µM (786-0): -98% | growth at 80 µM (OVCAR-4 [15]): -20% | growth at 0.008 µM (NCI-H226 [16]): 101% | GI50 (NCI/ADR-RES [17]): 1320 nM | LC50 (NCI/ADR-RES [17]): 5250 nM | TGI (NCI/ADR-RES [17]; read-out: pTGI (converted)): 2630 nM | GI50 (NCI-H23): 1410 nM | LC50 (NCI-H23): 5250 nM | TGI (NCI-H23; read-out: pTGI (converted)): 2750 nM | growth at 8 µM (EKVX [18]): -82% | growth at 0.08 µM (T47D): 90% | GI50 (SF-268): 955 nM | GI50 (A549; read-out: GI50): 167 nM | GI50 (A549; read-out: pGI50 (converted)): 166 nM | growth at 80 µM (NCI-H322M): -94% | growth at 0.8 µM (KM12 [19]): -55% | growth at 0.8 µM (OVCAR-3): 39% | growth at 0.8 µM (RXF 393 [20]): 88% | growth at 0.08 µM (KM12 [21]): 98% | growth at 0.08 µM (M14): 99%
